Test results taken from ChEMBL document CHEMBL4002548 (Eur J Med Chem, 2017).
Blank lines part the entries; values can stand above or below the compound they belong to.

Assays:
[1] = tested on: KG-1; experiment: Antiproliferative activity against FGFR1-translocated human KG1 cells after 72 hrs by CCK8/SRB assay; assay type: functional, cell-based; conditions: KG-1, 72 h
Method in brief: (§1)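 Cells seeded, then exposed next day to a range of compound concentrations for 72 h. Proliferation read by sulforhodamine B or CCK-8. IC50 obtained by four-parameter concentration–response curve fitting from two separate experiments. BaF3 lines stably express constitutively active TEL-FGFR4, TEL-KDR, CCDC6-RET or CCDC6-RET-V804M.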

[2] = target: Vascular endothelial growth factor receptor 2 (Homo sapiens, UniProt P35968); experiment: Inhibition of recombinant KDR (unknown origin) using poly (Glu, Tyr) 4:1 after 60 mins by ELISA method
[3] = target: T1, Fibroblast growth factor receptor 1 (Homo sapiens, UniProt P11362); experiment: Inhibition of recombinant FGFR1 (unknown origin) using poly (Glu, Tyr) 4:1 after 60 mins by ELISA method
Target sequence in this assay (P11362 whole entry): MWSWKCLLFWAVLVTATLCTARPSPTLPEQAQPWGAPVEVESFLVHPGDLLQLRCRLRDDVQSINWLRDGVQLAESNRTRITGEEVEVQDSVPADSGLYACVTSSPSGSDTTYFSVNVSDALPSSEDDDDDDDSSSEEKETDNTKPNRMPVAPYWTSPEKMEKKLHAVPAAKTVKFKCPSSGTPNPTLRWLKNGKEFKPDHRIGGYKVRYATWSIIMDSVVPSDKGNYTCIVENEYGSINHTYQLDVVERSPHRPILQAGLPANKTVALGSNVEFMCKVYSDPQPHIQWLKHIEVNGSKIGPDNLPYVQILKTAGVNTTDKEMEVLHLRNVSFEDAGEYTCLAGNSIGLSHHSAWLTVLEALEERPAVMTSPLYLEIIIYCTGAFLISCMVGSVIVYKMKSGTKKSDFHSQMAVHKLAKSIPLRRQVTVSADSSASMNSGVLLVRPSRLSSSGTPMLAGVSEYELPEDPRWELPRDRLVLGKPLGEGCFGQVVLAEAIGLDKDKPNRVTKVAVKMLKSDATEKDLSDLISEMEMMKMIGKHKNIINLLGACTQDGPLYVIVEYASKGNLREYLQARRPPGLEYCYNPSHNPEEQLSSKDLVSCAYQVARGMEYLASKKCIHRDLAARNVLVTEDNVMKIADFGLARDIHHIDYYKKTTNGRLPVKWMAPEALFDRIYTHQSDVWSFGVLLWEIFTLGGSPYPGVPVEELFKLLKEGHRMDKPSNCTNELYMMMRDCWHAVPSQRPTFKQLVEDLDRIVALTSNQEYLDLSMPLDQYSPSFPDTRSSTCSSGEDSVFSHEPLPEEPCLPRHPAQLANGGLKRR

[4] = target: Fibroblast growth factor receptor 2 (Homo sapiens, UniProt P21802); experiment: Inhibition of recombinant FGFR2 (unknown origin) using poly (Glu,Tyr) 4:1 as substrate after 60 mins by ELISA
[5] = target: Fibroblast growth factor receptor 3 (Homo sapiens, UniProt P22607); experiment: Inhibition of recombinant FGFR3 (unknown origin) using poly (Glu,Tyr) 4:1 as substrate after 60 mins by ELISA
[6] = target: Fibroblast growth factor receptor 4 (Homo sapiens, UniProt P22455); experiment: Inhibition of recombinant FGFR4 (unknown origin) using poly (Glu,Tyr) 4:1 as substrate after 60 mins by ELISA
[7] = target: Proto-oncogene tyrosine-protein kinase receptor Ret (Homo sapiens, UniProt P07949); experiment: Inhibition of recombinant RET (unknown origin) using poly (Glu,Tyr) 4:1 as substrate after 60 mins by ELISA
[8] = target: Vascular endothelial growth factor receptor 1 (Homo sapiens, UniProt P17948); experiment: Inhibition of recombinant VEGFR1 (unknown origin) using poly (Glu,Tyr) 4:1 as substrate after 60 mins by ELISA
[9] = target: Epidermal growth factor receptor (Homo sapiens, UniProt P00533); experiment: Inhibition of recombinant EGFR (unknown origin) using poly (Glu,Tyr) 4:1 as substrate after 60 mins by ELISA
[10] = target: Platelet-derived growth factor receptor alpha (Homo sapiens, UniProt P16234); experiment: Inhibition of recombinant PDGFRalpha (unknown origin) using poly (Glu,Tyr) 4:1 as substrate after 60 mins by ELISA
[11] = target: Platelet-derived growth factor receptor beta (Homo sapiens, UniProt P09619); experiment: Inhibition of recombinant PDGFRbeta (unknown origin) using poly (Glu,Tyr) 4:1 as substrate after 60 mins by ELISA
[12] = target: Proto-oncogene tyrosine-protein kinase Src (Homo sapiens, UniProt P12931); experiment: Inhibition of recombinant c-Src (unknown origin) using poly (Glu,Tyr) 4:1 as substrate after 60 mins by ELISA
[13] = target: Tyrosine-protein kinase ABL1 (Homo sapiens, UniProt P00519); experiment: Inhibition of recombinant ABL (unknown origin) using poly (Glu,Tyr) 4:1 as substrate after 60 mins by ELISA
[14] = tested on: SNU-16; experiment: Antiproliferative activity against FGFR2-amplified human SNU16 cells after 72 hrs by CCK8/SRB assay; assay type: functional, cell-based; conditions: SNU-16, 72 h; method in brief: as §1
[15] = tested on: RT-112; experiment: Antiproliferative activity against FGFR3-amplified human RT112 cells after 72 hrs by CCK8/SRB assay; assay type: functional, cell-based; conditions: RT-112, 72 h; method in brief: as §1
[16] = tested on: BaF3; experiment: Antiproliferative activity against mouse BAF3 cells expressing TEL-FGFR4 fusion protein after 72 hrs by CCK8/SRB assay; assay type: functional, cell-based; conditions: BaF3, 72 h; method in brief: as §1
[17] = tested on: BaF3; experiment: Antiproliferative activity against mouse BAF3 cells expressing TEL-KDR fusion protein after 72 hrs by CCK8/SRB assay; assay type: functional, cell-based; conditions: BaF3, 72 h; method in brief: as §1
[18] = tested on: BaF3; experiment: Antiproliferative activity against mouse BAF3 cells expressing CCDC6-RET fusion protein after 72 hrs by CCK8/SRB assay; assay type: functional, cell-based; conditions: BaF3, 72 h; method in brief: as §1
[19] = tested on: BaF3; experiment: Antiproliferative activity against mouse BAF3 cells expressing CCDC6-RET […] mutant after 72 hrs by CCK8/SRB assay; assay type: functional, cell-based; conditions: BaF3, 72 h; method in brief: as §1
[20] = Inhibition of recombinant RET […] mutant (unknown origin) using poly (Glu,Tyr) 4:1 as substrate after 60 mins by ELISA; parameters: species or system Homo sapiens
Method in brief: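 Poly(Glu,Tyr) 4:1 pre-coated at 20 µg/mL as substrate. Reaction with 10 µmol/L ATP in HEPES pH 7.4 buffer containing MgCl2, MnCl2, Na3VO4 and DTT; compound in 1% DMSO, with 1% DMSO as negative control; started by adding kinase. Run 60 min at 37 °C. Phosphotyrosine detected with PY99 and HRP anti-mouse IgG, o-phenylenediamine colour read at 490 nm. IC50 from inhibition curves, two separate experiments.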

[21] = target: T1, Fibroblast growth factor receptor 1; experiment: Inhibition of FGFR1 phosphorylation in FGFR1 translocated human KG1 cells after 2 hrs by Western blot method
Method in brief: (§2)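 KG1 cells treated with a range of compound concentrations for 2 h at 37 °C, then lysed in 1× SDS sample buffer. Lysates resolved by SDS–PAGE and blotted. Probes: phospho-FGFR1, FGFR, phospho-PLCγ, PLCγ, phospho-ERK1/2, ERK1/2, with GAPDH as loading control. Detection by HRP secondary and enhanced chemiluminescence.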
Target sequence in this assay (P11362 22-822 limits assumed): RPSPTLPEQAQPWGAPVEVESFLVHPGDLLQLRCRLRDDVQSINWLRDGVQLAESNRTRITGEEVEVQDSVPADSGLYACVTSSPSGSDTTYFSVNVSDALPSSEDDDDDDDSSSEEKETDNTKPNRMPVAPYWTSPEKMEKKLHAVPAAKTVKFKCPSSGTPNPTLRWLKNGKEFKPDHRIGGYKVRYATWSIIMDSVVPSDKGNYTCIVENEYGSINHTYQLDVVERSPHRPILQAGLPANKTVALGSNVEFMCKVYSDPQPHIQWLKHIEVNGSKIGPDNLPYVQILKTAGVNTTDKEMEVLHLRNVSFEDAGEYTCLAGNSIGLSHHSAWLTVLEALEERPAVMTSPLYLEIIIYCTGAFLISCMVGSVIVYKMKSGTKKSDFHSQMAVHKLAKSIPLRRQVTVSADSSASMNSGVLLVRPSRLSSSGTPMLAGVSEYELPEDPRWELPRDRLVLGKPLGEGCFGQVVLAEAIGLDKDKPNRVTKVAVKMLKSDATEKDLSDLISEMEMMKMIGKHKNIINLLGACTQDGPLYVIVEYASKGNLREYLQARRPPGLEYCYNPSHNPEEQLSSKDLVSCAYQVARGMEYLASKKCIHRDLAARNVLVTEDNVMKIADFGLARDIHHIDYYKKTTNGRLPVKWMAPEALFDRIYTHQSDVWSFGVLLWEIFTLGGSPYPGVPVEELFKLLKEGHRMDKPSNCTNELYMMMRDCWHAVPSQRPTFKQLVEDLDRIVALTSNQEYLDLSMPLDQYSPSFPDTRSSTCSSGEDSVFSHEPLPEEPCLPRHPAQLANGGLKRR

[22] = target: T1, Fibroblast growth factor receptor 1; experiment: Inhibition of FGFR1 in FGFR1 translocated human KG1 cells assessed as suppression of PLCgamma phosphorylation after 2 hrs by Western blot analysis; method in brief: as §2
Target sequence in this assay (P11362 22-822 limits assumed): as above

[23] = target: T1, Fibroblast growth factor receptor 1; experiment: Inhibition of FGFR1 in FGFR1 translocated human KG1 cells assessed as suppression of phosphorylated ERK after 2 hrs by Western blot analysis; method in brief: as §2
Target sequence in this assay (P11362 22-822 limits assumed): as above

[24] = AUC (0 to 24 hrs) in mouse at 10 mg/kg, po; assay type: ADME, organism-based; parameters: time < 24 hr, dose 10 mg/kg, route oral; conditions: in vivo
[25] = tested on: NCI-H1581; experiment: Antitumor activity against FGFR1-amplified human NCI-H1581 cells xenografted in nude mouse assessed as tumor growth inhibition at 20 mg/kg, po qd administered for 10 days and measured on day 10 post last dose relative to vehicle-treated control; assay type: functional; conditions: 240 h, read-out: TGI
Method in brief: (§3)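 Male nude mice, 4-6 weeks old, kept under SPF conditions. Tumours grown s.c. from 5×10^6 cells, then passaged as 1 mm³ fragments by trocar. Randomised at 120–150 mm³ (n=6 treated, 12 vehicle). Compound given orally once daily, 10 days for NCI-H1581 and 18 days for SNU16. Calipers twice weekly; V = L×W²/2. TGI taken on final day from volume change versus vehicle.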

[26] = tested on: SNU-16; experiment: Antitumor activity against FGFR2-amplified human SNU16 cells xenografted in nude mouse assessed as tumor growth inhibition at 20 mg/kg, po qd administered for 18 days and measured on day 18 post last dose relative to vehicle-treated control; assay type: functional; conditions: SNU-16, po, 432 h, read-out: TGI; method in brief: as §3
[27] = tested on: NCI-H1581; experiment: Antitumor activity against FGFR1-amplified human NCI-H1581 cells xenografted in nude mouse assessed as tumor growth inhibition at 5 mg/kg, po qd administered for 10 days and measured on day 10 post last dose relative to vehicle-treated control; assay type: functional; conditions: 240 h, read-out: TGI; method in brief: as §3
[28] = tested on: NCI-H1581; experiment: Antiproliferative activity against FGFR1-amplified human NCI-H1581 cells after 72 hrs by CCK8/SRB assay; conditions: NCI-H1581, 72 h
[29] = tested on: SNU-16; experiment: Antitumor activity against FGFR2-amplified human SNU16 cells xenografted in nude mouse assessed as tumor growth inhibition at 30 mg/kg, po qd administered for 18 days and measured on day 18 post last dose relative to vehicle-treated control; assay type: functional; conditions: SNU-16, po, 432 h, read-out: TGI; method in brief: as §3

Vascular endothelial growth factor receptor 2, sequence (P35968 whole entry): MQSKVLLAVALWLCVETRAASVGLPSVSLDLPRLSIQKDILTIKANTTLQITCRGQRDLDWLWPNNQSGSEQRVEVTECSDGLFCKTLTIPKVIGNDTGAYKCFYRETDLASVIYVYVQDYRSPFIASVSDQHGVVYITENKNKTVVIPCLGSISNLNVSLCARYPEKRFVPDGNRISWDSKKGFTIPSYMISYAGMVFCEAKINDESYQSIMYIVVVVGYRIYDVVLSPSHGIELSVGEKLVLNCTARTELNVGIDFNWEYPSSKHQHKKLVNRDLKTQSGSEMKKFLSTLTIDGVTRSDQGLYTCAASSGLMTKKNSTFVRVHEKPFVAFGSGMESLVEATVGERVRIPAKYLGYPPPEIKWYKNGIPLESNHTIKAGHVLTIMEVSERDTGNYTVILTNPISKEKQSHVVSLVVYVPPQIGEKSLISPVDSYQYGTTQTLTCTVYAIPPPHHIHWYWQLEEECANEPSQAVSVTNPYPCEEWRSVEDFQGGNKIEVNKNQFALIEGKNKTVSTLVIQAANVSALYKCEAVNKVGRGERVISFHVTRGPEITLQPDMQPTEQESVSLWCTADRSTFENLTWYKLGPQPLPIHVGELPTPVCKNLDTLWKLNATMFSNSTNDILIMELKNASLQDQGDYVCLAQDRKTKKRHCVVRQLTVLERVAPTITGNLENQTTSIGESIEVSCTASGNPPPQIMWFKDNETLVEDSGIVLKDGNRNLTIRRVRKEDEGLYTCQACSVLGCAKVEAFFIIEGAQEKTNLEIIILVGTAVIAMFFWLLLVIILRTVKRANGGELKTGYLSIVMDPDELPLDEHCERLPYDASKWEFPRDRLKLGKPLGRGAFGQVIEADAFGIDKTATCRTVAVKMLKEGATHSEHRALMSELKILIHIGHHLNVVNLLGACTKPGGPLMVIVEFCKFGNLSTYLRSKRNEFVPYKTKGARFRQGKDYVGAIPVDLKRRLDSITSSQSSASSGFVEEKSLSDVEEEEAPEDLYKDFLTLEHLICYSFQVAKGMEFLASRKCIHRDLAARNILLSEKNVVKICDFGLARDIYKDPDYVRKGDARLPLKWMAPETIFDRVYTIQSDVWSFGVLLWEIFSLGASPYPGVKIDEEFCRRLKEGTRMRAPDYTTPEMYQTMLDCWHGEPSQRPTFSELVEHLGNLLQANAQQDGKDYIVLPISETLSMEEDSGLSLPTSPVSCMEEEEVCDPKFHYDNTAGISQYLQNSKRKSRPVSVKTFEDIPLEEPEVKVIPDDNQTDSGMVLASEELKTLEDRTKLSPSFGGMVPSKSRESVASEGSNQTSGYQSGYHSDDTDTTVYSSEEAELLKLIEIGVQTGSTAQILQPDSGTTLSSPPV
Proto-oncogene tyrosine-protein kinase receptor Ret, sequence (P07949 whole entry): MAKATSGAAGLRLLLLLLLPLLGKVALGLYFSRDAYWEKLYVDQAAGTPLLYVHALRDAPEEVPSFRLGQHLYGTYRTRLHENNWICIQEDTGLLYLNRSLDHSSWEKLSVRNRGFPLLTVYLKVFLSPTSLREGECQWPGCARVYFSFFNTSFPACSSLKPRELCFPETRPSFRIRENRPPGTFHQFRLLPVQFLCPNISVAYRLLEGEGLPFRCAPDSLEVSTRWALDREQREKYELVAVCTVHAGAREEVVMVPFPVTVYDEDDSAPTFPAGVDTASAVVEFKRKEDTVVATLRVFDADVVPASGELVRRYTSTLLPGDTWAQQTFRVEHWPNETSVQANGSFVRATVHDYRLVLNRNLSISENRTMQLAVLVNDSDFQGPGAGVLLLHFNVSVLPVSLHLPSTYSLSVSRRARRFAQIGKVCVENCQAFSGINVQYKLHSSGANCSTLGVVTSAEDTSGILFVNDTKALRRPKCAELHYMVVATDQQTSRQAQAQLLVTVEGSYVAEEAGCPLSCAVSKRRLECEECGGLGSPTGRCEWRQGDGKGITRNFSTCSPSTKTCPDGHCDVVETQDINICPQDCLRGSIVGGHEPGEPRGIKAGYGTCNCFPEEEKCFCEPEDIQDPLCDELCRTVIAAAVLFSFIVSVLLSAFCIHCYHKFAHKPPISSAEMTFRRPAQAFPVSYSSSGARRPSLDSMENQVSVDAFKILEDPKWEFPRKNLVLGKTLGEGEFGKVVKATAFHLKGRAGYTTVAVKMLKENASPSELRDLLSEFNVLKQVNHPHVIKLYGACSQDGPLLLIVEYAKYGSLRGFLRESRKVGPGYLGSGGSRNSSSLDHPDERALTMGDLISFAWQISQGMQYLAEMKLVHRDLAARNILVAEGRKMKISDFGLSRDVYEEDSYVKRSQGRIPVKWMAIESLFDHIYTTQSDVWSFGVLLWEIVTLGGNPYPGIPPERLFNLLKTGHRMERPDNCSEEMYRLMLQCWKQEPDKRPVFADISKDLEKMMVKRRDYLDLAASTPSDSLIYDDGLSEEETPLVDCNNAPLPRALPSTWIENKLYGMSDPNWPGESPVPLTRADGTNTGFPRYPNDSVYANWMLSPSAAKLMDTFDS
Fibroblast growth factor receptor 2, sequence (P21802 whole entry): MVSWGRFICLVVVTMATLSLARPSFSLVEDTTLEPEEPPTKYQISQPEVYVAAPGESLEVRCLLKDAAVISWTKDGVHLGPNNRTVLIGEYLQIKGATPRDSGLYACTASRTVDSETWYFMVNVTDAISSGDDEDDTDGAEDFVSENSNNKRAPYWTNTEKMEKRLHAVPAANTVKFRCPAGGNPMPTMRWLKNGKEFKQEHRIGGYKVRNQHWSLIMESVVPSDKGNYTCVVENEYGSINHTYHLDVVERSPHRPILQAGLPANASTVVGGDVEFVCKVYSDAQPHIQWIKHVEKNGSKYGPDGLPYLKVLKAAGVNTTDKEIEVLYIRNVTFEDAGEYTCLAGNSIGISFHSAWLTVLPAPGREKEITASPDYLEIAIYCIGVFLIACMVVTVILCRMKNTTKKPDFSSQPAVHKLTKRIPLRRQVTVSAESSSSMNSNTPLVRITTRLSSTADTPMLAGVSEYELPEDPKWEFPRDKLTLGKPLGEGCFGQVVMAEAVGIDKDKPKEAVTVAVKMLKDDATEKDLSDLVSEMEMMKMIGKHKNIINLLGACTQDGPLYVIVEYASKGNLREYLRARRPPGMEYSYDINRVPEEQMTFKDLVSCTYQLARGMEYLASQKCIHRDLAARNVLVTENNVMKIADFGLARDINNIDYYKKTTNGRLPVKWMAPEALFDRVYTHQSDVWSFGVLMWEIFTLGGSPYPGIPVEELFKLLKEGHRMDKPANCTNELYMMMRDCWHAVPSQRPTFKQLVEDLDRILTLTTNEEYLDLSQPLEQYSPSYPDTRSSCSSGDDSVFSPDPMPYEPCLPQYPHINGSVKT

Compound: COc1ccc(C(=O)Nc2ccc(CN3CCN(C)CC3)c(C(F)(F)F)c2)cc1C#Cc1cncc2ccccc12
IC50 [1]: > 500 nM

IC50 [2]: 2.6 nM
Compound: CN1CCN(Cc2ccc(NC(=O)c3cncc(C#Cc4cncc5ccccc45)c3)cc2C(F)(F)F)CC1
IC50 [1]: > 500 nM

IC50 [3]: > 100 nM
Compound: CN1CCN(Cc2ccc(NC(=O)c3ccc(C(F)(F)F)c(C#Cc4cncc5ccccc45)c3)cc2C(F)(F)F)CC1
IC50 [1]: > 500 nM

IC50 [2]: 108 nM
Compound: Cc1ccc(C(=O)Nc2ccc(CN3CCN(C)CC3)c(C(F)(F)F)c2)cc1C#Cc1cncc(N2CCCC2)c1
IC50 [1]: 119 nM

IC50 [3]: 1.2 nM
IC50 [2]: 79.1 nM
Compound: Cc1ccc(C(=O)Nc2ccc(CN3CCN(C)CC3)c(C(F)(F)F)c2)cc1C#Cc1cncc2ccccc12
IC50 [1]: 175 nM

IC50 [2]: > 100 nM
Compound: Cc1ccc(C(=O)Nc2ccc(CN3CCN(C)CC3)c(C(F)(F)F)c2)cc1C#Cc1cncc2[nH]ccc12
IC50 [1]: 490 nM

IC50 [2]: 105 nM
Compound: CCN(CC)c1cncc(C#Cc2cc(C(=O)Nc3ccc(CN4CCN(C)CC4)c(C(F)(F)F)c3)ccc2C)c1
IC50 [1]: 58.3 nM

IC50 [2]: 2.5 nM
Compound: CN1CCN(Cc2ccc(NC(=O)c3cccc(C#Cc4cncc5ccccc45)c3)cc2C(F)(F)F)CC1
IC50 [1]: 67.6 nM

Compound: CN1CCN(Cc2ccc(NC(=O)c3cc(C#Cc4cncc5ccccc45)ccn3)cc2C(F)(F)F)CC1
IC50 [1]: > 500 nM

IC50 [2]: 63.5 nM
Compound: Cc1ccc(C(=O)Nc2ccc(CN3CCN(C)CC3)c(C(F)(F)F)c2)cc1C#Cc1cncc2c1ccn2C
IC50 [1]: 10 nM

IC50 [3]: 0.5 nM
IC50 [2]: 48.7 nM
IC50 [4]: 0.3 nM
IC50 [5]: 1 nM
IC50 [6]: 5.5 nM
IC50 [7]: 1.3 nM
IC50 [8]: 62.7 nM
IC50 [9]: > 100 nM
IC50 [10]: 5.6 nM
IC50 [11]: 5.5 nM
IC50 [12]: 10.8 nM
IC50 [13]: 23.2 nM
IC50 [14]: 26.4 nM
IC50 [16]: 131 nM
IC50 [17]: 489 nM
IC50 [18]: 37.2 nM
IC50 [19]: 33.4 nM
IC50 [20]: 7.5 nM
inhibition [21]: Dose-dependent effect
inhibition [22]: Dose-dependent effect
inhibition [23]: Dose-dependent effect
AUC(0-t) at 24 h [24]: 11400 ng·h/mL
IC50 [28]: 57 nM
Compound: CN1CCN(Cc2ccc(NC(=O)c3ccc(Cl)c(C#Cc4cncc(N5CCOCC5)c4)c3)cc2C(F)(F)F)CC1
IC50 [1]: 7.5 nM
IC50 [15]: 514 nM
inhibition in vivo at 20 mg/kg [25]: 73.4%
inhibition in vivo at 20 mg/kg [26]: 93.9%
inhibition in vivo at 5 mg/kg [27]: 8.3%

IC50 [3]: 5.7 nM
IC50 [2]: 21.8 nM
Compound: Cc1ccc(C(=O)Nc2ccc(CN3CCN(C)CC3)c(C(F)(F)F)c2)cc1C#Cc1cncc(N2CCN(C)CC2)c1
IC50 [1]: 21.7 nM

IC50 [2]: 89.9 nM
Compound: Cc1ccc(C(=O)Nc2ccc(CN3CCN(C)CC3)c(C(F)(F)F)c2)cc1C#Cc1cncc(N2CCOCC2)c1
IC50 [1]: 24.3 nM

Compound: COc1cc(CCc2cc(NC(=O)c3ccc(N4C[C@@H](C)N[C@@H](C)C4)cc3)n[nH]2)cc(OC)c1 [FEXAGRATINIB]
inhibition in vivo at 20 mg/kg [25]: 79.5%

IC50 [3]: > 100 nM
Compound: CN1CCN(Cc2ccc(NC(=O)c3cccc(C#Cc4cncc5ccccc45)n3)cc2C(F)(F)F)CC1

IC50 [2]: 59.9 nM
Compound: Cc1ccc(C(=O)Nc2ccc(CN3CCN(C)CC3)c(C(F)(F)F)c2)cc1C#Cc1cncc(NC(C)C)c1
IC50 [1]: 84.5 nM

Compound: CN1CCN(Cc2ccc(NC(=O)c3ccnc(C#Cc4cncc5ccccc45)n3)cc2C(F)(F)F)CC1
IC50 [1]: > 500 nM

IC50 [3]: > 100 nM
Compound: CC(C)c1ccc(C(=O)Nc2ccc(CN3CCN(C)CC3)c(C(F)(F)F)c2)cc1C#Cc1cncc2ccccc12

IC50 [14]: 33.6 nM
IC50 [19]: 71.5 nM
IC50 [20]: 1.9 nM
IC50 [28]: 194 nM
Compound: Cc1ccc(C(=O)Nc2ccc(CN3CCN(C)CC3)c(C(F)(F)F)c2)cc1C#Cc1cnc2cccnn12 [PONATINIB]
IC50 [1]: 17.2 nM
IC50 [15]: 736 nM
inhibition in vivo at 30 mg/kg [29]: 75.3%

IC50 [3]: 12.8 nM
IC50 [2]: 110 nM
Compound: COc1cncc(C#Cc2cc(C(=O)Nc3ccc(CN4CCN(C)CC4)c(C(F)(F)F)c3)ccc2C)c1
IC50 [1]: 125 nM

IC50 [2]: 6.5 nM
Compound: CN1CCN(Cc2ccc(NC(=O)c3ccnc(C#Cc4cncc5ccccc45)c3)cc2C(F)(F)F)CC1
IC50 [1]: 427 nM

IC50 [2]: 5.5 nM
Compound: CN1CCN(Cc2ccc(NC(=O)c3ccc(F)c(C#Cc4cncc5ccccc45)c3)cc2C(F)(F)F)CC1
IC50 [1]: 27.8 nM

IC50 [2]: 91.4 nM
Compound: CN1CCN(Cc2ccc(NC(=O)c3ccc(Cl)c(C#Cc4cncc5ccccc45)c3)cc2C(F)(F)F)CC1
IC50 [1]: 88.2 nM
